Measurements gathered from unrelated publications.
Each line is one published result; the experiments were not run side by side.
SIRT6: NAD-dependent protein deacylase sirtuin-6 (SIRT6, Homo sapiens, UniProt Q8N6T7)
ALK: ALK tyrosine kinase receptor (ALK, Homo sapiens, UniProt Q9UM73)
CCR2: C-C chemokine receptor type 2 (CCR2, Homo sapiens, UniProt P41597)

The IC50 of `NC(=O)c1ccc(C(=O)NOCc2cccc(Br)c2)cc1` is reported as 5240 nM (SIRT6; enzyme activity; inhibitor; fluorescence).
The IC50 of `Cc1cc(-c2cccc(F)c2)n[nH]1` is reported as 240000 nM (ALK; enzyme activity; inhibitor; TR-FRET).
For `NC(=O)c1ccc(C(=O)NOCc2ccc(Sc3cccc(F)c3)c(C(F)(F)F)c2)cc1`, the IC50 was 1020 nM (SIRT6; enzyme activity; inhibitor; fluorescence).
The IC50 of `CN(Cc1ccc(NC(=O)C2=Cc3cc(-c4ccc(OCCCCCO)cc4)ccc3CCC2)cc1)C1CCOCC1` is reported as 10 nM (CCR2; calcium signal; antagonist).
For `CNC[C@]1(c2ccc(F)cc2F)C[C@H]1Oc1ccc(C#N)cc1-c1cc(C)[nH]n1` (racemic), the IC50 was 49 nM (ALK; enzyme activity; inhibitor; TR-FRET).
The IC50 of `C=CC(=O)N1CCN(C(=O)c2cc(Cc3n[nH]c(=O)c4ccccc34)ccc2F)CC1` is reported as 31.7 nM (Poly [ADP-ribose] polymerase 2 (PARP2, Homo sapiens, UniProt Q9UGN5); enzyme activity; inhibitor).
The IC50 of `Cc1cnc(-c2ccc(-c3ccc(NC(=O)Nc4c(F)cc(F)cc4F)cc3F)c3c2C(=O)NC3)[nH]1` is reported as 11.5 nM (Mitogen-activated protein kinase kinase kinase kinase 1 (MAP4K1, Homo sapiens, UniProt Q92918); enzyme activity; inhibitor).
The IC50 of `Nc1nonc1-n1cc(C(=O)N/N=C/c2ccc([N+](=O)[O-])cc2O)nn1` is reported as 121000 nM (SIRT6; enzyme activity; inhibitor; fluorescence).
`Cc1[nH]c(N)nc1-c1ccnc(Nc2ccc(N3CCOCC3)cc2)c1` has an IC50 of 1390 nM (Mitogen-activated protein kinase 10 (MAPK10, Homo sapiens, UniProt P53779); enzyme activity; inhibitor; ELISA).
The IC50 of `O=C1c2ccccc2-c2cccc3cccc1c23` is reported as > 150000 nM (Receptor-type tyrosine-protein phosphatase C (PTPRC, Homo sapiens, UniProt P08575); enzyme activity; inhibitor; fluorescence).
With `Cc1cccc(CONC(=O)c2ccc(C(N)=O)cc2)c1` the IC50 was 3940 nM (SIRT6; enzyme activity; inhibitor; fluorescence).
The IC50 of `O=[N+]([O-])C=Cc1ccc2[nH]c3ncc(Cl)cc3c2c1` is reported as 3300 nM (ALK; enzyme activity; inhibitor; ELISA).
`C=C(C)[C@H](CCC(C)(C)O)Cc1c(O)cc(OC)c2c1O[C@H](c1ccc(O)cc1O)CC2=O` has an IC50 of 98200 nM (Fatty acid synthase (FASN, Gallus gallus, UniProt P12276); enzyme activity; inhibitor; radiometric).
`NC(=O)c1ccc(C(=O)NOCc2ccccc2Br)cc1` has an IC50 of 9550 nM (SIRT6; enzyme activity; inhibitor; fluorescence).
`CCn1c(-c2nc3cc(C(=O)N4CCC[C@@H](N)C4)cc(OC)c3n2C)cc2cccnc21` gave an IC50 of 50100 nM (Sodium channel protein type 5 subunit alpha (SCN5A, Homo sapiens, UniProt Q14524); ion current; inhibitor).
`Cc1cc(-c2cc(C#N)ccc2O[C@@H]2C[C@]2(CO)c2ccc(F)cc2F)n[nH]1` (racemic) gave an IC50 of 34 nM (ALK; enzyme activity; inhibitor; TR-FRET).
The IC50 of `O=c1cc(-c2ccc3c(c2)OCO3)oc2c1ccc1occc12` is reported as > 100000 nM (Cyclin-dependent kinase 2, with cyclin E1 (CDK2, Homo sapiens, UniProt P24941); enzyme activity; inhibitor; ADP detection).
`Cc1ccc(Sc2ccc(CONC(=O)c3ccc(C(N)=O)cc3)cc2C(F)(F)F)cc1` gave an IC50 of 1500 nM (SIRT6; enzyme activity; inhibitor; fluorescence).
The IC50 of `N#Cc1ccc(COC[C@H]2O[C@@H](n3c(NCc4ccc(Cl)c(Cl)c4)nc4c(N)ncnc43)[C@H](O)[C@@H]2O)cc1` is reported as 390 nM (Heat shock cognate 71 kDa protein (HSPA8, Homo sapiens, UniProt P11142); ligand displacement; FP).
With `COc1cccc(Sc2ccc(CONC(=O)c3ccc(C(N)=O)cc3)cc2C(F)(F)F)c1` the IC50 was 1120 nM (SIRT6; enzyme activity; inhibitor; fluorescence).
The IC50 of `CN(Cc1ccc(NC(=O)C2=Cc3cc(-c4ccc(OCCCO)cc4)ccc3CCC2)cc1)C1CCOCC1` is reported as 199 nM (CCR2; ligand displacement; radioligand; cell membranes).
`COc1cc(/C=N/n2c(C)nc3ccc(Br)cc3c2=O)ccc1O` gave an IC50 of 33500 nM (Cathepsin B (CTSB, Homo sapiens, UniProt P07858); enzyme activity; inhibitor).
